According to ChEMBL document CHEMBL1151769, “Triprenylated flavonoids from Dorstenia psilurus and their alpha-glucosidase inhibition properties” (J Nat Prod, 2008):
The source made the active and inactive calls. The calls are words filed in the database; no cut-off is given here.

Key:
[1] = Inhibition of yeast alpha-D-glucosidase; set-up: species or system Saccharomyces
Method in brief: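 α-Glucosidase (500 units/mL) with p-nitrophenyl glucopyranoside (0.7 mM final) in 50 mM phosphate buffer pH 6.9, 1% v/v DMSO, 37 °C, 10 min, with or without a range of inhibitor concentrations. Stopped with an equal volume of 100 mM Na2CO3, and p-nitrophenol read at 400 nm. Rate taken from the linear slope of 1-min readings. IC50 derived by kinetic fitting.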

[2] = Inhibition of sweet almonds beta-D-glucosidase; set-up: species or system Prunus dulcis
[3] = Inhibition of jack bean beta-D-mannosidase; set-up: species or system Canavalia ensiformis
Canavalia ensiformis = assay: Inhibition of jack bean beta-D-mannosidase at 800 uM
Prunus dulcis = assay: Inhibition of sweet almonds beta-D-glucosidase at 800 uM

With OC[C@H]1NC[C@H](O)[C@@H](O)[C@@H]1O [DUVOGLUSTAT] the IC50 [1] was 426 µM.
Molecule C=C(C)[C@@H](O)Cc1ccc(-c2oc3c(CC=C(C)C)c(O)c(CC=C(C)C)c(O)c3c(=O)c2O)cc1O [DORSILURIN G] has an IC50 [1] of 7.51 µM, an IC50 [2] of 431 µM and an IC50 [3] of 232 µM.
In the case of C=C(C)[C@@H](O)Cc1ccc(-c2oc3c(CC=C(C)C)c(O)c4c(c3c(=O)c2O)OC(C)(C)CC4)cc1O [DORSILURIN H], the IC50 [1] is reported as 24 µM, the IC50 [2] is reported as 671 µM and the Activity (Canavalia ensiformis) is reported as “inactive”.
Molecule CC(C)=CCc1c(O)c(CC=C(C)C)c2oc(-c3ccc4c(c3)OC(C)(C)C=C4)c(O)c(=O)c2c1O [DORSILURIN C] has an IC50 [1] of 11.2 µM, an IC50 [2] of 422 µM and an IC50 [3] of 358 µM.
In the case of CC(C)=CCc1ccc(-c2oc3c4c(c5c(c3c(=O)c2O)OC(C)(C)CC5)OC(C)(C)CC4)cc1O [DORSILURIN K], the IC50 [1] is reported as 44 µM, the Activity (Prunus dulcis) is reported as “inactive” and the Activity (Canavalia ensiformis) is reported as “inactive”.
With C=C(C)[C@@H](O)Cc1ccc(-c2oc3c4c(c(CC=C(C)C)c(O)c3c(=O)c2O)OC(C)(C)CC4)cc1O [DORSILURIN I] the IC50 [1] was 21.5 µM, the IC50 [2] was 431 µM and the Activity (Canavalia ensiformis) was “inactive”.
In the case of CC(C)=CCc1ccc(-c2oc3c(CC=C(C)C)c(O)c(CC=C(C)C)c(O)c3c(=O)c2O)cc1O [DORSILURIN F], the IC50 [1] is reported as 4.13 µM, the IC50 [2] is reported as 117 µM and the IC50 [3] is reported as 192 µM.
Molecule CC(C)=CCc1ccc(-c2oc3c(CC=C(C)C)c(O)c4c(c3c(=O)c2O)OC(C)(C)CC4)cc1O [DORSILURIN J] has an IC50 [1] of 16.9 µM, an IC50 [2] of 317 µM and an IC50 [3] of 518 µM.
